Reference: ChEMBL document CHEMBL2034836, “Synthesis and anti-HIV activities of glutamate and peptide conjugates of nucleoside reverse transcriptase inhibitors” (J Med Chem, 2012)

Tests used:
HeLa = assay: Cytotoxicity against human HeLa P4/R5 cells after 48 hrs by MTT assay; type: cell-based; settings: read-out: EC50 (the source's name)
Summary of the method: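 Same P4R5 MAGI cell design as the infection assay but without virus; viability read by MTT tetrazolium reduction; each concentration tested in triplicate wells.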

[1] = tested on: Human immunodeficiency virus 1; assay: Antiviral activity against HIV1 BaL infected in HeLa P4/R5 cells assessed as reduction of viral infection incubated for 2 hrs followed by incubated in drug-free medium for 46 hrs by single round infection beta-galactosidase reporter gene assay; type: functional, organism-based; settings: Human immunodeficiency virus 1, BaL
Summary of the method: (§1)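 P4R5 MAGI cells (CD4 and coreceptors, HIV-1 LTR–β-galactosidase reporter) seeded at 1.2 × 10^4 cells/well ~18 h before infection; exposed 2 h at 37 °C to cell-free X4 IIIB or R5 BaL virus with or without compound, washed, cultured 46 h more; β-galactosidase chemiluminescent read-out. Infection reduction relative to untreated; EC50 by regression; triplicate wells; dextran sulfate control.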

[2] = tested on: Human immunodeficiency virus 1; assay: Antiviral activity against HIV1 3B infected in HeLa P4/R5 cells assessed as reduction of viral infection incubated for 2 hrs followed by incubated in drug-free medium for 46 hrs by single round infection beta-galactosidase reporter gene assay; type: functional, organism-based; settings: Human immunodeficiency virus 1, 3B; summary of the method: as §1
[3] = tested on: Human immunodeficiency virus 1; assay: Ratio of lamivudine EC50 to compound EC50 for HIV1 BaL infected in HeLa P4/R5 cells; type: functional
[4] = tested on: Human immunodeficiency virus 1; assay: Ratio of zidovudine EC50 to compound EC50 for HIV1 3B infected in HeLa P4/R5 cells; type: functional
[5] = tested on: Human immunodeficiency virus 1; assay: Antiviral activity against wild type HIV1 clade B 94US3393IN clinical isolate infected in PHA-P-stimulated human PBMC assessed as reverse transcriptase activity incubated for 6 hrs followed by incubated in drug-free medium for 6 days by multiround infection assay; type: functional, organism-based; settings: Human immunodeficiency virus 1, clade B 94US3393IN
[6] = tested on: Human immunodeficiency virus 1; assay: Ratio of zidovudine EC50 to compound EC50 for HIV1 BaL infected in HeLa P4/R5 cells; type: functional
[7] = tested on: Human immunodeficiency virus 1; assay: Antiviral activity against NNRTI-resistant HIV1 clade B A-17 clinical isolate infected in PHA-P-stimulated human PBMC assessed as reverse transcriptase activity incubated for 6 hrs followed by incubated in drug-free medium for 6 days by multiround infection assay; type: functional, organism-based; settings: Human immunodeficiency virus 1, clade B A-17
[8] = tested on: Human immunodeficiency virus 1; assay: Antiviral activity against wild type HIV1 clade C 98USMSC5016 clinical isolate infected in PHA-P-stimulated human PBMC assessed as reverse transcriptase activity incubated for 6 hrs followed by incubated in drug-free medium for 6 days by multiround infection assay; type: functional, organism-based; settings: Human immunodeficiency virus 1, clade C 98USMSC5016
[9] = tested on: Human immunodeficiency virus 1; assay: Ratio of lamivudine EC50 to compound EC50 for HIV1 3B infected in HeLa P4/R5 cells; type: functional
[10] = tested on: Human immunodeficiency virus 1; assay: Antiviral activity against multidrug-resistant HIV1 clade B 4775-5 clinical isolate infected in PHA-P-stimulated human PBMC assessed as reverse transcriptase activity incubated for 6 hrs followed by incubated in drug-free medium for 6 days by multiround infection assay; type: functional, organism-based; settings: Human immunodeficiency virus 1, clade B 4775-5

Compound | CC50 (HeLa) [µM] | EC50 [1] [µM] | EC50 [2] [µM] | other results
CCCCCCCCCCCCCC(=O)NCCCC[C@H](NC(=O)[C@H](CCC(=O)OC[C@H]1O[C@@H](n2cc(C)c(=O)[nH]c2=O)C[C@@H]1F)NC(=O)CCCCCCCCCCCCC)C(=O)O | > 108 | 29.1 | 26.8 | 
CCCCCCCCCCCCCC(=O)NCCCC[C@H](NC(=O)CCNC(=O)[C@H](CCC(=O)OC[C@H]1O[C@@H](n2cc(C)c(=O)[nH]c2=O)C[C@@H]1F)NC(C)=O)C(=O)O | > 121 | 6.9 | 10.6 | 
CCCCCCCCCCCCCC(=O)OC[C@H](NC(C)=O)C(=O)NCCC(=O)N[C@@H](CCC(=O)OC[C@H]1O[C@@H](n2cc(C)c(=O)[nH]c2=O)C[C@@H]1F)C(=O)NCC(=O)O | > 119 | 6.9 | 11.1 | 
CCCCCCCCCCCCCC(=O)OC[C@H](NC(C)=O)C(=O)NCCC(=O)N[C@@H](CCC(=O)OC[C@H]1O[C@@H](n2cc(C)c(=O)[nH]c2=O)C[C@@H]1N=[N+]=[N-])C(=O)NCC(=O)O | > 116 | 86.4 | 63.1 | 
CCCCCCCCCCCCCC(=O)N[C@@H](CCC(=O)OC[C@H]1O[C@@H](n2cc(C)c(=O)[nH]c2=O)C[C@@H]1F)C(=O)OC[C@H]1O[C@@H](n2cc(C)c(=O)[nH]c2=O)C[C@@H]1N=[N+]=[N-] | > 120 | 3.6 | 2.4 | 
CC(=O)N[C@@H](CCC(=O)OC[C@H]1O[C@@H](n2cc(C)c(=O)[nH]c2=O)C[C@@H]1F)C(=O)OC[C@H]1O[C@@H](n2cc(C)c(=O)[nH]c2=O)C[C@@H]1N=[N+]=[N-] | > 151 | 13.1 | 13.5 | 
CCCCCCCCCCCCCC(=O)N[C@@H](CCC(=O)OC[C@H]1O[C@@H](n2cc(C)c(=O)[nH]c2=O)C[C@@H]1F)C(=O)OC[C@@H]1O[C@H](n2ccc(N)nc2=O)CS1 | > 126 | 2.7 | 2 | 
CC(=O)N[C@@H](CCC(=O)OC[C@H]1O[C@@H](n2cc(C)c(=O)[nH]c2=O)C[C@@H]1F)C(=O)OC[C@@H]1O[C@H](n2ccc(N)nc2=O)CS1 | > 160 | 12.3 | 17 | 
CCCCCCCCCCCCCC(=O)N[C@@H](CCC(=O)OC[C@H]1O[C@@H](n2cc(C)c(=O)[nH]c2=O)C[C@@H]1N=[N+]=[N-])C(=O)OC[C@@H]1O[C@H](n2ccc(N)nc2=O)CS1 | > 122 | 6.5 | 6 | 
CC(=O)N[C@@H](CCC(=O)OC[C@H]1O[C@@H](n2cc(C)c(=O)[nH]c2=O)C[C@@H]1N=[N+]=[N-])C(=O)OC[C@@H]1O[C@H](n2ccc(N)nc2=O)CS1 | > 154 | 13.4 | 12 | 
Cc1cn([C@H]2C[C@H](N=[N+]=[N-])[C@@H](COC(=O)CC[C@H](NC(=O)CCC(=O)OC[C@H]3O[C@@H](n4cc(C)c(=O)[nH]c4=O)C[C@@H]3F)C(=O)OC[C@@H]3O[C@H](n4ccc(N)nc4=O)CS3)O2)c(=O)[nH]c1=O | > 107 | 1.4 | 0.9 | Ratio EC50 [3]: 8; Ratio EC50 [4]: 12; IC50 [5]: 0.0267 µM; IC90 [5]: 0.161 µM; Ratio EC50 [6]: 10; IC50 [7]: 0.0129 µM; IC90 [7]: 0.0283 µM; IC50 [8]: 0.0227 µM; IC90 [8]: 0.0845 µM; Ratio EC50 [9]: 36; IC50 [10]: 0.0059 µM; IC90 [10]: 0.046 µM
CCCCCCCCCCCCCC(=O)N[C@@H](CCC(=O)O)C(=O)OC[C@H]1O[C@@H](n2cc(C)c(=O)[nH]c2=O)C[C@@H]1F | > 51 | 7.7 | 6.3 | 
CCCCCCCCCCCCCC(=O)N[C@@H](CCC(=O)OC[C@@H]1O[C@H](n2ccc(N)nc2=O)CS1)C(=O)OC[C@H]1O[C@@H](n2cc(C)c(=O)[nH]c2=O)C[C@@H]1F | > 38 | 0.3 | 0.6 | 
CCCCCCCCCCCCCC(=O)N[C@@H](CCC(=O)OC[C@@H]1O[C@H](n2cc(F)c(N)nc2=O)CS1)C(=O)OC[C@H]1O[C@@H](n2cc(C)c(=O)[nH]c2=O)C[C@@H]1F | > 37 | 0.1 | 0.4 | 
Cc1cn([C@H]2C[C@H](F)[C@@H](CO)O2)c(=O)[nH]c1=O [ALOVUDINE] |  | 0.4 | 0.8 | IC50 [5]: 0.002 µM; IC90 [5]: 0.0204 µM; IC50 [7]: 0.026 µM; IC90 [7]: 0.0872 µM; IC50 [8]: 0.002 µM; IC90 [8]: 0.0123 µM; IC50 [10]: 0.107 µM; IC90 [10]: 1.06 µM
Nc1nc(=O)n([C@@H]2CS[C@H](CO)O2)cc1F [EMTRICITABINE] |  | 0.8 | 2 | 
Nc1ccn([C@@H]2CS[C@H](CO)O2)c(=O)n1 [LAMIVUDINE] |  | 11.3 | 32.7 | 
Cc1cn([C@H]2C[C@H](N=[N+]=[N-])[C@@H](CO)O2)c(=O)[nH]c1=O [ZIDOVUDINE] |  | 14.2 | 10.8 | IC90 [5]: 0.0213 µM; IC90 [7]: 0.152 µM; IC90 [8]: 0.0342 µM; IC90 [10]: 10.7 µM
